From ChEMBL document CHEMBL1122545, “N2-(4-Substituted-2,6-dichlorophenyl)-N1,N1-dimethylformamidines as antihypertensive and diuretic agents” (J Med Chem, 1984)
Values joined by “and” are separate entries in the source; they are usually repeats but may differ in a detail not shown here. Equal entries are not always repeated.

How the values were obtained:
[1] = tested on: Rattus norvegicus; assay: Antihypertensive activity in SH rats, and mean arterial blood pressure was reported at a dose of 10 mg/Kg; type: functional, Artery
Summary of the method: (§1)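 Male SH rats (Okamoto strain), 16 weeks old, dosed orally by gavage with compound dispersed in 3% starch in normal saline at 2 mL/kg. Oral normal saline load, then individual metabolism cages; 0-5 h urine collected, Na+ and K+ measured by flame photometry. Rats redosed at 24 h without the saline load. MABP and HR taken by femoral arterial puncture under local anesthetic 4 h after the second dose.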

[2] = tested on: Rattus norvegicus; assay: Antihypertensive activity in SH rats, and mean arterial blood pressure was reported at a dose of 25 mg/Kg; type: functional, Artery; summary of the method: as §1
[3] = Diuretic activity was determined expressed as Na+(sodium) excreted in milli equivalents was reported for a duration of 5 hours after administration of a dose of 10 mg/Kg; type: ADME, Urine; conditions: in vivo; summary of the method: as §1
[4] = tested on: Rattus norvegicus; assay: Antihypertensive activity determined as heart rate in SH rats, was reported at a dose of 10 mg/Kg; type: functional; summary of the method: as §1
[5] = Diuretic activity was determined expressed as Na+(sodium) excreted in milli equivalents was reported for a duration of 5 hours after administration of a dose of 25 mg/Kg; type: ADME, Urine; conditions: in vivo; summary of the method: as §1
[6] = tested on: Rattus norvegicus; assay: Diuretic activity was determined in SH rats expressed as K(+) (potassium) excreted in milli equivalents was reported for a duration of 5 hours after administration of a dose of 10 mg/Kg.; type: ADME, organism-based, Urine; conditions: in vivo; summary of the method: as §1
[7] = Diuretic activity was determined expressed as volume of urine excreted in mL was reported at a dose of 10 mg/Kg; type: ADME; conditions: in vivo; summary of the method: as §1
[8] = tested on: Rattus norvegicus; assay: Antihypertensive activity determined as heart rate in SH rats, was reported at a dose of 25 mg/Kg; type: functional; summary of the method: as §1
[9] = Diuretic activity was determined expressed as volume of urine excreted in mL was reported at a dose of 25 mg/Kg; type: ADME; conditions: in vivo; summary of the method: as §1
[10] = tested on: Rattus norvegicus; assay: Diuretic activity was determined in SH rats expressed as K(+) (potassium) excreted in milli equivalents was reported for a duration of 5 hours after administration of a dose of 25 mg/Kg.; type: ADME, organism-based, Urine; conditions: in vivo; summary of the method: as §1
[11] = tested on: Canis familiaris; assay: Antihypertensive activity in renal hypertensive dogs and maximal fall in mean arterial blood pressure (MABP) was reported at a time duration of 3 hour after peroral administration of 0.3 mg/Kg.; type: functional, Canis lupus familiaris, Artery
Summary of the method: (§2)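 Chronic phase two kidney-one clip Goldblatt renal hypertensive dogs from a standing colony, habituated to the procedure, dosed orally. Arterial blood pressure and heart rate taken by arterial puncture before dosing and repeated at 1, 3 and 5 h after dosing over a 6-h postdosing interval. Maximal falls in MABP and HR recorded.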

[12] = tested on: Canis familiaris; assay: Antihypertensive activity in renal hypertensive dogs and fall in heart rate(HR) was reported at a time duration of 5 hour after peroral administration of 0.3 mg/Kg.; type: functional, Canis lupus familiaris; summary of the method: as §2
[13] = tested on: Canis familiaris; assay: Antihypertensive activity in renal hypertensive dogs and fall in heart rate(HR) was reported at a time duration of 0 hour after peroral administration of 0.1 mg/Kg.; type: functional, Canis lupus familiaris; summary of the method: as §2
[14] = tested on: Rattus norvegicus; assay: Antihypertensive activity determined as heart rate in SH rats, was reported at a dose of 100 mg/Kg; type: functional; summary of the method: as §1
[15] = tested on: Canis familiaris; assay: Antihypertensive activity in renal hypertensive dogs and maximal fall in mean arterial blood pressure (MABP) was reported at a time duration of 1 hour after peroral administration of 0.3 mg/Kg.; type: functional, Canis lupus familiaris, Artery; summary of the method: as §2
[16] = tested on: Canis familiaris; assay: Antihypertensive activity in renal hypertensive dogs and maximal fall in mean arterial blood pressure (MABP) was reported at a time duration of 3 hour after peroral administration of 0.2 mg/Kg.; type: functional, Canis lupus familiaris, Artery; summary of the method: as §2
[17] = tested on: Canis familiaris; assay: Antihypertensive activity in renal hypertensive dogs and maximal fall in mean arterial blood pressure (MABP) was reported at a time duration of 0 hour after peroral administration of 0.2 mg/Kg.; type: functional, Canis lupus familiaris, Artery; summary of the method: as §2
[18] = tested on: Canis familiaris; assay: Antihypertensive activity in renal hypertensive dogs and fall in heart rate(HR) was reported at a time duration of 1 hour after peroral administration of 1.0 mg/Kg.; type: functional, Canis lupus familiaris; summary of the method: as §2
[19] = tested on: Canis familiaris; assay: Antihypertensive activity in renal hypertensive dogs and fall in heart rate(HR) was reported at a time duration of 3 hour after peroral administration of 0.1 mg/kg; type: functional, Canis lupus familiaris; conditions: route oral; summary of the method: as §2
[20] = tested on: Canis familiaris; assay: Antihypertensive activity in renal hypertensive dogs and fall in heart rate(HR) was reported at a time duration of 5 hour after peroral administration of 1.0 mg/Kg.; type: functional, Canis lupus familiaris; summary of the method: as §2
[21] = tested on: Canis familiaris; assay: Antihypertensive activity in renal hypertensive dogs and fall in heart rate(HR) was reported at a time duration of 0 hour after peroral administration of 1.0 mg/Kg.; type: functional, Canis lupus familiaris; summary of the method: as §2
[22] = tested on: Canis familiaris; assay: Antihypertensive activity in renal hypertensive dogs and maximal fall in mean arterial blood pressure (MABP) was reported at a time duration of 0 hour after peroral administration of 1.0 mg/Kg.; type: functional, Canis lupus familiaris, Artery; summary of the method: as §2
[23] = tested on: Rattus norvegicus; assay: Antihypertensive activity in SH rats, and mean arterial blood pressure was reported at a dose of 100 mg/Kg; type: functional, Artery; summary of the method: as §1
[24] = tested on: Canis familiaris; assay: Antihypertensive activity in renal hypertensive dogs and fall in heart rate(HR) was reported at a time duration of 1 hour after peroral administration of 0.1 mg/kg.; type: functional, Canis lupus familiaris; conditions: route oral; summary of the method: as §2
[25] = tested on: Canis familiaris; assay: Antihypertensive activity in renal hypertensive dogs and maximal fall in mean arterial blood pressure (MABP) was reported at a time duration of 1 hour after peroral administration of 0.1 mg/Kg.; type: functional, Canis lupus familiaris, Artery; summary of the method: as §2
[26] = tested on: Canis familiaris; assay: Antihypertensive activity in renal hypertensive dogs and maximal fall in mean arterial blood pressure (MABP) was reported at a time duration of 5 hour after peroral administration of 0.2 mg/Kg.; type: functional, Canis lupus familiaris, Artery; summary of the method: as §2
[27] = tested on: Canis familiaris; assay: Antihypertensive activity in renal hypertensive dogs and fall in heart rate(HR) was reported at a time duration of 3 hour after peroral administration of 0.2 mg/Kg.; type: functional, Canis lupus familiaris; summary of the method: as §2
[28] = tested on: Canis familiaris; assay: Antihypertensive activity in renal hypertensive dogs and fall in heart rate(HR) was reported at a time duration of 1 hour after peroral administration of 0.3 mg/Kg.; type: functional, Canis lupus familiaris; summary of the method: as §2
[29] = tested on: Canis familiaris; assay: Antihypertensive activity in renal hypertensive dogs and fall in heart rate(HR) was reported at a time duration of 5 hour after peroral administration of 0.2 mg/Kg.; type: functional, Canis lupus familiaris; summary of the method: as §2
[30] = tested on: Canis familiaris; assay: Antihypertensive activity in renal hypertensive dogs and fall in heart rate(HR) was reported at a time duration of 0 hour after peroral administration of 0.3 mg/kg.; type: functional, Canis lupus familiaris; conditions: route oral; summary of the method: as §2
[31] = tested on: Canis familiaris; assay: Antihypertensive activity in renal hypertensive dogs and maximal fall in mean arterial blood pressure (MABP) was reported at a time duration of 0 hour after peroral administration of 0.1 mg/Kg; type: functional, Canis lupus familiaris, Artery; summary of the method: as §2
[32] = tested on: Canis familiaris; assay: Antihypertensive activity in renal hypertensive dogs and fall in heart rate(HR) was reported at a time duration of 3 hour after peroral administration of 0.3 mg/Kg.; type: functional, Canis lupus familiaris; summary of the method: as §2
[33] = tested on: Rattus norvegicus; assay: […] activity expressed as Na+(sodium) excreted in milli equivalents was reported for a duration of 5 hours after administration of a dose of 100 mg/Kg; type: ADME, organism-based, Urine; conditions: in vivo; summary of the method: as §1
[34] = tested on: Canis familiaris; assay: Antihypertensive activity in renal hypertensive dogs and maximal fall in mean arterial blood pressure (MABP) was reported at a time duration of 3 hour after peroral administration of 1.0 mg/Kg.
[35] = tested on: Canis familiaris; assay: Antihypertensive activity in renal hypertensive dogs and fall in heart rate(HR) was reported at a time duration of 3 hour after peroral administration of 1.0 mg/Kg.; type: functional, Canis lupus familiaris; summary of the method: as §2
[36] = tested on: Canis familiaris; assay: Antihypertensive activity in renal hypertensive dogs and fall in heart rate(HR) was reported at a time duration of 5 hour after peroral administration of 0.1 mg/Kg; type: functional, Canis lupus familiaris; summary of the method: as §2
[37] = tested on: Canis familiaris; assay: Antihypertensive activity in renal hypertensive dogs and maximal fall in mean arterial blood pressure (MABP) was reported at a time duration of 1 hour after peroral administration of 1.0 mg/Kg.; type: functional, Canis lupus familiaris, Artery; summary of the method: as §2
[38] = tested on: Canis familiaris; assay: Antihypertensive activity in renal hypertensive dogs and maximal fall in mean arterial blood pressure (MABP) was reported at a time duration of 5 hour after peroral administration of 0.3 mg/Kg; type: functional, Canis lupus familiaris, Artery
Summary of the method: (§3)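 Chronic-phase two kidney-one clip Goldblatt renal hypertensive dogs from a standing colony, habituated to the procedure. Mean arterial pressure and heart rate taken by direct arterial puncture before dosing and again 1, 3 and 5 h after oral dosing; maximal fall recorded over the 6-h postdosing interval.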

[39] = tested on: Canis familiaris; assay: Antihypertensive activity in renal hypertensive dogs and fall in heart rate(HR) was reported at a time duration of 0 hour after peroral administration of 0.2 mg/Kg.; type: functional, Canis lupus familiaris; summary of the method: as §2
[40] = tested on: Rattus norvegicus; assay: Diuretic activity was determined expressed as volume of urine excreted in mL was reported at a dose of 100 mg/Kg; type: ADME, organism-based; conditions: in vivo; summary of the method: as §1
[41] = tested on: Canis familiaris; assay: Antihypertensive activity in renal hypertensive dogs and fall in heart rate(HR) was reported at a time duration of 1 hour after peroral administration of 0.2 mg/kg.; type: functional, Canis lupus familiaris; conditions: route oral; summary of the method: as §2
[42] = tested on: Canis familiaris; assay: Antihypertensive activity in renal hypertensive dogs and maximal fall in mean arterial blood pressure (MABP) was reported at a time duration of 1 hour after peroral administration of 0.2 mg/Kg.; type: functional, Canis lupus familiaris, Artery; summary of the method: as §2
[43] = tested on: Canis familiaris; assay: Antihypertensive activity in renal hypertensive dogs and maximal fall in mean arterial blood pressure (MABP) was reported at a time duration of 3 hour after peroral administration of 0.1 mg/Kg; type: functional, Canis lupus familiaris, Artery; summary of the method: as §2
[44] = tested on: Rattus norvegicus; assay: […] activity expressed as K(+) (potassium) excreted in milli equivalents was reported for a duration of 5 hours after administration of a dose of 100 mg/Kg.; type: ADME, organism-based, Urine; conditions: in vivo; summary of the method: as §1
[45] = tested on: Canis familiaris; assay: Antihypertensive activity in renal hypertensive dogs and maximal fall in mean arterial blood pressure (MABP) was reported at a time duration of 0 hour after peroral administration of 0.3 mg/Kg.; type: functional, Canis lupus familiaris, Artery; summary of the method: as §2
[46] = tested on: Canis familiaris; assay: Antihypertensive activity in renal hypertensive dogs and maximal fall in mean arterial blood pressure (MABP) was reported at a time duration of 5 hour after peroral administration of 1.0 mg/Kg.; type: functional, Canis lupus familiaris, Artery; summary of the method: as §3

SMILES: COc1cc(N(C)C)ccc1CNc1cc(Cl)c(/N=C/N(C)C)c(Cl)c1
- MABP [1]: 132 mmHg
- MABP [2]: 114 mmHg
- Diuretic activity [3]: 1.29 m equiv
- HR [4]: 450 beats min-1
- Diuretic activity [5]: 2.16 m equiv
- Diuretic activity [6]: 0.48 m equiv
- Diuretic activity [7]: 14.8 mL
- HR [8]: 270 beats min-1
- Diuretic activity [9]: 22.5 mL
- Diuretic activity [10]: 0.75 m equiv

SMILES: CN(C)/C=N/c1c(Cl)cc(NCc2ccc(N(C)C)cc2Cl)cc1Cl
- MABP [11]: 128 mmHg
- HR [12]: 60 bpm
- HR [13]: 120 bpm
- HR [14]: 310 beats min-1
- MABP [15]: 111 mmHg
- MABP [16]: 129 mmHg
- MABP [17]: 152 mmHg
- HR [18]: 60 bpm
- HR [19]: 96 bpm
- HR [20]: 66 bpm
- HR [21]: 110 bpm
- MABP [22]: 140 mmHg
- MABP [23]: 116 mmHg
- HR [24]: 100 bpm
- MABP [25]: 126 mmHg
- MABP [26]: 147 mmHg
- HR [27]: 58 bpm
- HR [28]: 60 bpm
- HR [29]: 65 bpm
- HR [30]: 94 bpm
- MABP [31]: 146 mmHg
- HR [32]: 63 bpm
- Diuretic activity [33]: 1.89 m equiv
- MABP [34]: 114 mmHg
- HR [35]: 47 bpm
- HR [36]: 113 bpm
- MABP [37]: 108 mmHg
- MABP [38]: 132 mmHg
- HR [39]: 79 bpm
- Diuretic activity [40]: 22.3 mL
- HR [41]: 56 bpm
- MABP [42]: 123 mmHg
- MABP [43]: 135 mmHg and 144 mmHg
- Diuretic activity [44]: 0.47 m equiv
- MABP [45]: 148 mmHg
- MABP [46]: 128 mmHg
